Results on one molecule are retold here after ChEMBL document CHEMBL4406804, “Discovery of a Potent Steroidal Glucocorticoid Receptor Antagonist with Enhanced Selectivity against the Progesterone and Androgen Receptors (OP-3633)” (J Med Chem, 2019).

Data set [1] is described as follows: Oral bioavailability in rat at 5 mg/kg. The class given is ADME, organism-based. The note with it: in vivo. In a few lines: (§1)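 Rat PK study. The iv dose of 0.5 mg/kg was given in 10% DMSO, 70% PEG 400 and 20% water. The oral dose of 5 mg/kg was given in 5% DMSO / 95% of 0.2% Tween 80 in 0.25% CMC, adjusted to pH 4 for one compound. Read-outs were CL, Vss, iv t1/2, F, Cmax and AUC.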

Data set [2] in a line: Cmax in rat at 5 mg/kg, po. The note with it: in vivo. More on the design: dose 5 mg/kg, route oral. The class given is ADME, organism-based. In a few lines:
as §1

Data set [3] is described as follows: Volume of distribution at steady state in rat at 0.5 mg/kg, iv. The class given is ADME, organism-based. The note with it: in vivo, read-out: Vdss. An outline of the steps:
as §1

The nature of data set [4]: Cmax in mini-pig at 5 mg/kg, po. It is filed as ADME, organism-based, Sus scrofa domesticus. On the set-up: dose 5 mg/kg, route oral. The note with it: in vivo.
For data set [5], the target named is T1, Glucocorticoid receptor (Homo sapiens) (UniProt P04150).
T1 sequence (whole entry): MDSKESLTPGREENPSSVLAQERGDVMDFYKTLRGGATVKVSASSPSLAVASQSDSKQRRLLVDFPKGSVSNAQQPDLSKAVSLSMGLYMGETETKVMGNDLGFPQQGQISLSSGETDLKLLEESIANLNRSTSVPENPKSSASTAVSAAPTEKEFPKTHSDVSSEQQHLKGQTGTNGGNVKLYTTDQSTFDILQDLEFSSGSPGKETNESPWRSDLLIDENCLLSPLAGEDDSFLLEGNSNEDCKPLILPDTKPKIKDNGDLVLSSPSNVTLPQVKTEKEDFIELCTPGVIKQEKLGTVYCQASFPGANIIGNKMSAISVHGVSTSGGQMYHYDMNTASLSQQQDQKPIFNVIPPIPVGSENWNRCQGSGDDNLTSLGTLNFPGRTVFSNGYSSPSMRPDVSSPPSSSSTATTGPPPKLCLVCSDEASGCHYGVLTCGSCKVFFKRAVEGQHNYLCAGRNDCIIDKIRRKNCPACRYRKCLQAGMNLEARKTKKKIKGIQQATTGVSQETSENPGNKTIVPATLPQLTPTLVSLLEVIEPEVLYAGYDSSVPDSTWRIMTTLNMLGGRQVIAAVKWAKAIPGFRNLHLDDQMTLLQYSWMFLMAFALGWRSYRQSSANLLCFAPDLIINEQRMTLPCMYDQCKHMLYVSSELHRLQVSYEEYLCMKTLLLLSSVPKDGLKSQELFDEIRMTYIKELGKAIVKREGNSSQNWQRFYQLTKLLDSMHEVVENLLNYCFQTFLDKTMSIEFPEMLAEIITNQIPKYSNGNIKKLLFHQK
The experiment in a line: Antagonist activity at human glucocorticoid receptor expressed in CHO-K1 cells harboring firefly luciferase gene assessed as inhibition of glucocorticoid receptor activity at 0.01 to 10000 nM after 20 hrs by One-Glo luciferase reporter gene assay relative to mifepristone. It is filed as cell-based. On the set-up: scale not given: the % may be the effect or the level left. In a few lines: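 Cell-based luciferase reporter assays for GR, AR and PR, run in agonist and antagonist modes. Potency and Emax are averages of at least two determinations, reported with SD.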

A short description of data set [6]: AUC in rat at 5 mg/kg, po. The note with it: in vivo. It is filed as ADME, organism-based. In a few lines:
as §1

The nature of data set [7]: AUC in mini-pig at 5 mg/kg, po. The note with it: in vivo. The class given is ADME, organism-based, Sus scrofa domesticus.
Data set [8] is described as follows: Clearance in dog at 0.5 mg/kg, iv. The class given is ADME, organism-based, Canis lupus familiaris. The note with it: in vivo.
Data set [9] can be described thus: Toxicity in female rat assessed as effect on clinical observation at 250 mg/kg/day, po administered once daily via gavage for 14 days. It is filed as organism-based. The note with it: in vivo, 336 h.
Data set [10] can be described thus: Clearance in rat at 0.5 mg/kg, iv. It is filed as ADME, organism-based. The note with it: in vivo. In a few lines: as §1
Data set [11] in a line: Volume of distribution at steady state in mini-pig at 0.5 mg/kg, iv. The class given is ADME, organism-based, Sus scrofa domesticus. The note with it: in vivo, read-out: Vdss.
Data set [12] has as its target T2, Glucocorticoid receptor (Homo sapiens, UniProt P04150).
T2 sequence (P04150 whole entry): T1 sequence (whole entry)
The experiment in a line: Antagonist activity at human glucocorticoid receptor expressed in CHO-K1 cells assessed as inhibition of glucocorticoid receptor-dexamethasone coactivator protein-protein interaction incubated for 24 hrs by bioluminescence assay. It is filed as cell-based.

The target of data set [13] is T2, Glucocorticoid receptor. The experiment in a line: Displacement of fluormone tracer from full length human recombinant glucocorticoid receptor expressed in baculovirus expression system incubated for 2 hrs by competitive fluorescence polarization binding assay. On the technique in general: In fluorescence polarisation assays a small probe gives low polarisation when free and higher when bound to something large.

Data set [14] in a line: Cmax in dog at 5 mg/kg, po. The class given is ADME, organism-based, Canis lupus familiaris. More on the design: dose 5 mg/kg, route oral. The note with it: in vivo.
The target in another data set is T3, CYP2C8 (Homo sapiens, UniProt P10632).
T3 sequence (P10632 whole entry): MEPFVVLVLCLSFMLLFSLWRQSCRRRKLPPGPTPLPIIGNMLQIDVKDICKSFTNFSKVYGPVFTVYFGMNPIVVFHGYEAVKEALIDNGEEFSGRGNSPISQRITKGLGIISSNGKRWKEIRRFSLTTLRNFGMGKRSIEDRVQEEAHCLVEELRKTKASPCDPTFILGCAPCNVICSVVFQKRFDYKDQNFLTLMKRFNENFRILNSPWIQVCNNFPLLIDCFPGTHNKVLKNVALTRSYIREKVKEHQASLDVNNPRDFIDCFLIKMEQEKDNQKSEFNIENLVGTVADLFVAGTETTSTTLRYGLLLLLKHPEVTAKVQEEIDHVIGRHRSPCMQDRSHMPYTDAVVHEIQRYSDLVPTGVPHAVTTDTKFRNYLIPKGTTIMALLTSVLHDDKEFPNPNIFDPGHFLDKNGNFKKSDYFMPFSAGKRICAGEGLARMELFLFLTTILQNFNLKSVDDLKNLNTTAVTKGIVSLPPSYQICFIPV
Nature of the data set: Inhibition of CYP2C8 (unknown origin) at 10 uM using paclitaxel as substrate relative to control. The note with it: probe paclitaxel. The class given is ADME.

Broadly, the bioavailability is dose-corrected exposure relative to a reference, in per cent. Usually Cmax stands for the highest concentration seen after dosing. In general, AUC refers to concentration integrated over time. One may read the clearance as the volume of plasma or blood freed of the substance per unit of time. By IC50 is commonly meant the midpoint of a concentration-inhibition curve. A word on the inhibition: it is how much of the control response was suppressed. `CC#C[C@]1(O)CC[C@H]2[C@@H]3CCC4=CC(=O)CC[C@]4(C)[C@H]3[C@@H](c3ccc(N(C)C)cc3)C[C@@]21C` returned a bioavailability in data set [1] of 62%. Besides, the Cmax in data set [2] was 518 ng/mL; in data set [4] it was 249 ng/mL; in [14], 1260 ng/mL. Besides, the Vd in data set [3] came to 4.7 L/kg; in data set [11], 1.45 L/kg. In addition, the results for the Activity in data set [5] and in data set [9] were 100% and “Non-Toxic”, respectively. The results for the AUC in [6] and in data set [7] were 1020 ng·h/mL and 2450 ng·h/mL, respectively. Also, the values for the clearance in data set [8] and in data set [10] were 10.2 mL/min/kg and 51.7 mL/min/kg, respectively. In addition, the IC50 at Glucocorticoid receptor [12] is 16 nM; on Glucocorticoid receptor [13], 8.5 nM. At CYP2C8, the inhibition at 10 µM turned out to be 58%.
